Converted amounts (≈) assume the structure as drawn.
Experiments:
[1] = biological target: Glutamate NMDA receptor; GRIN1/GRIN2B (Homo sapiens, UniProt Q05586+Q13224); experiment: Displacement of [3H]ifenprodil from GluN1a/GluN2B (unknown origin) expressed in mouse L(tk-) cell membranes after 120 mins by solid scintillation counting method
Summary of the method: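 Membranes (about 20 μg protein) from mouse L(tk-) cells stably carrying GluN1a/GluN2B, induced with 4 μM dexamethasone and 4 μM ketamine for 24 h. Incubated with 5 nM [3H]ifenprodil in 5 mM TRIS/1 mM EDTA pH 7.5 at 37 °C, 120 min. Non-specific binding defined with 10 μM ifenprodil.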

[2] = Selectivity ratio of Ki for sigma2 receptor in rat liver membranes to Ki for GluN1a/GluN2B (unknown origin) expressed in mouse L(tk-) cell membranes; type: cell-based
[3] = Selectivity ratio of Ki for sigma1 receptor in guinea pig brain membranes to Ki for sigma2 receptor in rat liver membranes; type: cell membranes
[4] = biological target: Sigma non-opioid intracellular receptor 1 (Cavia porcellus, UniProt Q60492); experiment: Displacement of [3H]-(+)-pentazocine from sigma1 receptor in guinea pig brain cortex membranes incubated for 120 mins by solid scintillation counting method; type: cell membranes
Chain of Sigma non-opioid intracellular receptor 1 (Q60492 whole entry): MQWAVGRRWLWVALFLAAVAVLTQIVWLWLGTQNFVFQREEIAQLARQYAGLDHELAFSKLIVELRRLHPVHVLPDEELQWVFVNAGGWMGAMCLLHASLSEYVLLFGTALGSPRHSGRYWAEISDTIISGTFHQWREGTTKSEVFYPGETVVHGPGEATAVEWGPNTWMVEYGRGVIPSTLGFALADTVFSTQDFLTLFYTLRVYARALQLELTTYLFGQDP
Summary of the method: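 Guinea pig brain cortex membranes (about 100 µg protein) with 2 nM [3H]-(+)-pentazocine in 50 mM TRIS pH 7.4 at 37 °C. Non-specific binding defined with 10 µM unlabeled (+)-pentazocine. Six concentrations, 10^-5 to 10^-10 M, in duplicate. 120 min with shaking, filtration, solid scintillator counting.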

[5] = biological target: T1, Sigma intracellular receptor 2 (Rattus norvegicus, UniProt Q5U3Y7); experiment: Displacement of [3H]-di-o-tolylguanidine from sigma2 receptor in rat liver membranes in the presence of sigma1 receptor ligand (+)-pentazocine incubated for 120 mins by scintillation counting method; type: cell membranes
T1 sequence (Q5U3Y7 whole entry): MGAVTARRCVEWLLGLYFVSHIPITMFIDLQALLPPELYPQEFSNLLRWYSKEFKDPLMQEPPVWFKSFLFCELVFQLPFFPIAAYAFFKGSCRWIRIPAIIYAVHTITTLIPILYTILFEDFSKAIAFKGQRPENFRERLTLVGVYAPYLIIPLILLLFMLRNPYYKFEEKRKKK
Summary of the method: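 Rat liver membranes (about 100 µg protein) with 3 nM [3H]di-o-tolylguanidine in 50 mM TRIS pH 8.0 containing 500 nM (+)-pentazocine, at rt. Non-specific binding defined with 10 µM unlabeled DTG. Concentrations 10^-5 to 10^-10 M, in duplicate. 120 min, filtration, scintillation counting. Three independent experiments, mean ± SEM.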

[6] = Cytotoxicity against human SH-SY5Y cells assessed as cell viability at 100 uM incubated for 48 hrs by MTT assay (reference value: 100 +/- 12.00%); type: cell-based; conditions: read-out: Activity
Summary of the method: (§1)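 Cells kept in DMEM Glutamax with 10% FBS and antibiotic/antimycotic at 37 °C, 5% CO2. Plated at 2x10^3 cells/well 24 h before dosing. Compounds taken from DMSO and diluted in medium, final DMSO ≤1.0%. Exposure 48 h, then MTT added for 4 h at 37 °C. Read as A595 minus A655. Triplicates, at least three independent experiments, mean ± SEM.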

[7] = Cytotoxicity against human SH-SY5Y cells assessed as cell viability at 10 uM incubated for 48 hrs by MTT assay (reference value: 100 +/- 12.00%); type: cell-based; conditions: read-out: Activity; summary of the method: as §1
[8] = Antioxidant activity assessed as ABTS radical scavenging activity incubated for 40 mins; type: functional
Summary of the method: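 Test compound at 0.05, 0.1, 0.2 and 0.4 mg/mL (200 µL) added to 1.8 mL ethanolic ABTS 7mM. Incubated 40 min at room temperature, absorbance read at 735 nm against ABTS solution. Percent inhibition computed from absorbances and used to derive IC50. Triplicate, mean ± SEM; ascorbic acid as reference.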

[9] = Cytotoxicity against human Hep3B cells assessed as cell viability at 25 uM incubated for 48 hrs by MTT assay relative to control; type: cell-based, Hep 3B2; conditions: read-out: Activity; summary of the method: as §1
[10] = Cytotoxicity against human Hep3B cells assessed as decrease in cell viability incubated for 48 hrs by MTT assay; type: cell-based, Hep 3B2; conditions: read-out: LD50
Summary of the method: (§2)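 Cells kept in DMEM Glutamax with 10% FBS and antibiotic/antimycotic at 37 °C, 5% CO2. Seeded 24 h before dosing (SH-SY5Y at 2x10^3 cells/well). Compounds in DMSO serially diluted in medium, final DMSO 1.0%, exposure 48 h. MTT added for 4 h at 37 °C, read A595 minus A655. LD50 from linear regression of dose-log response curves; triplicates, three experiments, mean ± SEM.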

[11] = Cytotoxicity against human HeLa cells assessed as cell viability at 50 uM incubated for 48 hrs by MTT assay relative to control; type: cell-based; conditions: read-out: Activity; summary of the method: as §1
[12] = Cytotoxicity against human Hep3B cells assessed as cell viability at 50 uM incubated for 48 hrs by MTT assay relative to control; type: cell-based, Hep 3B2; conditions: read-out: Activity; summary of the method: as §1
[13] = Cytotoxicity against human HeLa cells assessed as decrease in cell viability incubated for 48 hrs by MTT assay; type: cell-based; conditions: read-out: LD50; summary of the method: as §2
[14] = Cytotoxicity against human SH-SY5Y cells assessed as cell viability at 50 uM incubated for 48 hrs by MTT assay (reference value: 100 +/- 12.00%); type: cell-based; conditions: read-out: Activity; summary of the method: as §1
[15] = Cytotoxicity against human Hep3B cells assessed as cell viability at 10 uM incubated for 48 hrs by MTT assay relative to control; type: cell-based, Hep 3B2; conditions: read-out: Activity; summary of the method: as §1
[16] = Cytotoxicity against human HeLa cells assessed as cell viability at 25 uM incubated for 48 hrs by MTT assay relative to control; type: cell-based; conditions: read-out: Activity; summary of the method: as §1
[17] = Cytotoxicity against human HeLa cells assessed as cell viability at 100 uM incubated for 48 hrs by MTT assay relative to control; type: cell-based; conditions: read-out: Activity; summary of the method: as §1
[18] = Cytotoxicity against human HeLa cells assessed as cell viability at 10 uM incubated for 48 hrs by MTT assay relative to control; type: cell-based; conditions: read-out: Activity; summary of the method: as §1
[19] = Cytotoxicity against human SH-SY5Y cells assessed as decrease in cell viability incubated for 48 hrs by MTT assay; type: cell-based; conditions: read-out: LD50; summary of the method: as §2
[20] = Antioxidant activity assessed as H2O2 radical scavenging activity; type: functional
Summary of the method: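 Compounds at 0.05, 0.1, 0.2 and 0.4 mg/mL in phosphate buffer pH 7.4. 0.353 mL of 4 mM H2O2 in phosphate buffer added to 2.0 mL of each solution, absorbance read at 239 nm. Percent inhibition calculated from absorbances relative to control. Triplicate, mean ± SEM.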

[21] = system: SH-SY5Y; experiment: Neuroprotective activity against H2O2-induced toxicity in human SH-SY5Y cells assessed as cell viability at 25 uM pretreated for 48 hrs followed by H2O2 challenge and measured after 4 hrs by MTT assay (reference value: 18 +/- 2.64%); type: functional; conditions: read-out: Activity
[22] = Cytotoxicity against human SH-SY5Y cells assessed as cell viability at 25 uM incubated for 48 hrs by MTT assay (reference value: 100 +/- 12.00%); type: cell-based; conditions: read-out: Activity; summary of the method: as §1
[23] = Cytotoxicity against human Hep3B cells assessed as cell viability at 100 uM incubated for 48 hrs by MTT assay relative to control; type: cell-based, Hep 3B2; conditions: read-out: Activity; summary of the method: as §1

Chain of Glutamate NMDA receptor; GRIN1/GRIN2B (Q13224 whole entry, other chains not shown): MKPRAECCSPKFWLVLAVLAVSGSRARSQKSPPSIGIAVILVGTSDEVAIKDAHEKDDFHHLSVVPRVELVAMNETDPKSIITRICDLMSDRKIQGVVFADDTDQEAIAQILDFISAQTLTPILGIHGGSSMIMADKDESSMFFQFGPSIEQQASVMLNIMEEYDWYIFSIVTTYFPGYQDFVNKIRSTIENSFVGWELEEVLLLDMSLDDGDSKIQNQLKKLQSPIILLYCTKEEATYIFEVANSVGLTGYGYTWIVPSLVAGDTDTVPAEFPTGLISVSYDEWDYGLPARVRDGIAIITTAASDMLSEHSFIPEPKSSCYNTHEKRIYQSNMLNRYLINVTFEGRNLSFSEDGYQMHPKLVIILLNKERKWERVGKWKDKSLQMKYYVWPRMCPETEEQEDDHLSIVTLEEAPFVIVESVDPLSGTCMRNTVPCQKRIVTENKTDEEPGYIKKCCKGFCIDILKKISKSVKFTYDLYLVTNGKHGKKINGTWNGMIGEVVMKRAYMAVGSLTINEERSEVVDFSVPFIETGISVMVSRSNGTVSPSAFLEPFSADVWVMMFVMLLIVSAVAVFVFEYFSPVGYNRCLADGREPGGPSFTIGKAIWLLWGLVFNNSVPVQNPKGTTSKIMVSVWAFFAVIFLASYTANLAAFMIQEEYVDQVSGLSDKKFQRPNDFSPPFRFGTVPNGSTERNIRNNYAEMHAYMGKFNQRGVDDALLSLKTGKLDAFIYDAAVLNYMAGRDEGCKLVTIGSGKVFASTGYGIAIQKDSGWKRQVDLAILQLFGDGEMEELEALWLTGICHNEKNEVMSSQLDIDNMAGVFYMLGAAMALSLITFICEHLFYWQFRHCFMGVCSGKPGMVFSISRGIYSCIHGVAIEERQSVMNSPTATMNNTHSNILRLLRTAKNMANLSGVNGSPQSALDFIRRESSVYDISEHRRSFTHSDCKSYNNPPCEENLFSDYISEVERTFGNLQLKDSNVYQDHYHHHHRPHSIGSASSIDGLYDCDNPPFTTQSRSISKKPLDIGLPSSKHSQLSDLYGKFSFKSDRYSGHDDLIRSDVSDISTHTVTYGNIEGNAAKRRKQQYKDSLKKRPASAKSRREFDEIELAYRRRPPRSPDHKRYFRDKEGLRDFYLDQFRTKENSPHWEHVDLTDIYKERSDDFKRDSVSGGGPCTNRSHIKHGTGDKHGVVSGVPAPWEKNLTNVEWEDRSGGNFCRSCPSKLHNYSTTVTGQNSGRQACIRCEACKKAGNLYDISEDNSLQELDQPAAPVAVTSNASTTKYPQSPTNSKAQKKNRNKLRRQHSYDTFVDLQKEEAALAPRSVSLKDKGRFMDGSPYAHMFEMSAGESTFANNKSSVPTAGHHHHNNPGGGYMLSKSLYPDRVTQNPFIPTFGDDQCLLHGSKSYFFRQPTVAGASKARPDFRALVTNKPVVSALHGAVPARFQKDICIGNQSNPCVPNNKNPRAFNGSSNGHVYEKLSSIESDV

Row | Structure (SMILES) | Ki [1] | Ratio Ki [2] | Ratio Ki [3] | Ki [4] | Ki [5] | viability at 48 h, 100 µM [6] | viability at 48 h, 10 µM [7] | IC50 [8] | viability at 48 h, 25 µM [9] | CC50 at 48 h [10] | viability at 48 h, 50 µM [11] | viability at 48 h, 50 µM [12] | CC50 at 48 h [13] | viability at 48 h, 50 µM [14] | viability at 48 h, 10 µM [15] | viability at 48 h, 25 µM [16] | viability at 48 h, 100 µM [17] | viability at 48 h, 10 µM [18] | CC50 at 48 h [19] | IC50 [20] | other results
1 | O=C1CCc2ccccc2N1CCCCN1CCc2ccc([N+](=O)[O-])cc2C1 | 58 nM | 1.4 | 2.2 | 179 nM | 80 nM |  |  |  |  |  |  |  |  |  |  |  |  |  |  |  | 
2 | O=C1CCc2ccccc2N1CCCCN1CCC2(CC1)OCc1ccccc12 | 5 nM | 6.8 | 0.5 | 18 nM | 34 nM | 16% | 116% | 78.8 µg/mL (≈ 202 µM) | 67% | 50000 nM | 45% | 38% | 55000 nM | 40% | 61% | 78% | 31% | 92% | 60000 nM | 84.56 µg/mL (≈ 217 µM) | viability at 25 µM [21]: 97%; viability at 48 h, 25 µM [22]: 88 to 107%; viability at 48 h, 100 µM [23]: 10%
3 | O=c1oc(-c2ccccc2)nn1CCCCN1CCC2(CC1)OCc1ccccc12 | 8.2 nM | 2 | 1.2 | 19 nM | 16 nM | 1% | 120% | 17.96 µg/mL (≈ 44.3 µM) | 90% | 51000 nM | 60% | 42% | 55000 nM | 50% | 87% | 80% | 5% | 99% | 53000 nM | 21.19 µg/mL (≈ 52.3 µM) | viability at 25 µM [21]: 101%; viability at 48 h, 25 µM [22]: 96 to 104%; viability at 48 h, 100 µM [23]: 4%
4 | O=c1oc(-c2ccccc2)nn1CCCCN1CCN(c2ccccn2)CC1 | 226 nM | 12.4 | 0.33 | 944 nM | 2800 nM |  |  |  |  |  |  |  |  |  |  |  |  |  |  |  | 
5 | Cc1c(C)c2c(c(C)c1O)CCC(C)(C(=O)O)O2 (configuration not stated) [TROLOX] |  |  |  |  |  |  |  | 22.15 µg/mL (≈ 88.5 µM) |  |  |  |  |  |  |  |  |  |  |  | 25.88 µg/mL (≈ 103 µM) | 
6 | O=C1CCc2ccccc2N1CCCCN1CCN(c2ccccn2)CC1 | 78 nM | 0.9 | 1.6 | 120 nM | 73 nM |  |  |  |  |  |  |  |  |  |  |  |  |  |  |  | 
7 | O=c1oc(-c2ccccc2)nn1CCCCN1CCc2ccc([N+](=O)[O-])cc2C1 | 412 nM | 0.9 | 2.2 | 829 nM | 383 nM |  |  |  |  |  |  |  |  |  |  |  |  |  |  |  | 
8 | O=c1oc(-c2ccccc2)nn1CCCCN1CCN(c2ccc(F)cc2)CC1 | 68 nM | 10 | 0.57 | 383 nM | 686 nM |  |  |  |  |  |  |  |  |  |  |  |  |  |  |  | 
9 | Cc1ccc(CN(C)CCCCn2nc(-c3ccccc3)oc2=O)c(C)c1 | 26 nM | 0.8 | 0.95 | 20 nM | 21 nM | 28% | 121% | 25.47 µg/mL (≈ 69.7 µM) | 83% | 70000 nM | 80% | 70% | 69000 nM | 75% | 100% | 74% | 22% | 86% | 77000 nM | 31.44 µg/mL (≈ 86 µM) | viability at 25 µM [21]: 100%; viability at 48 h, 25 µM [22]: 85 to 96%; viability at 48 h, 100 µM [23]: 25%
10 | COc1cc2c(cc1OC)CN(CCCCN1C(=O)CCc3ccccc31)CC2 | 12 nM | 3.7 | 2.6 | 116 nM | 45 nM | 37% | 71% | 12.35 µg/mL (≈ 31.3 µM) | 70% | 67000 nM | 71% | 62% | 83000 nM | 68% | 75% | 79% | 42% | 80% | 36000 nM | 15.37 µg/mL (≈ 39 µM) | viability at 25 µM [21]: 73%; viability at 48 h, 25 µM [22]: 77 to 84%; viability at 48 h, 100 µM [23]: 30%
11 | Cc1ccc(CN(C)CCCCN2C(=O)CCc3ccccc32)c(C)c1 | 5 nM | 6.4 | 1.9 | 60 nM | 32 nM | 78% | 92% | 26.24 µg/mL (≈ 74.9 µM) | 81% | 60000 nM | 57% | 52% | 76000 nM | 90% | 77% | 59% | 47% | 79% | 231000 nM | 29.16 µg/mL (≈ 83.2 µM) | viability at 25 µM [21]: 98%; viability at 48 h, 25 µM [22]: 79 to 95%; viability at 48 h, 100 µM [23]: 223%
12 | O=c1oc(-c2ccccc2)nn1CCCCN1CCN(C2CCCCC2)CC1 | 23 nM | 4 | 0.37 | 35 nM | 93 nM | 105% | 81% | 69.25 µg/mL (≈ 180 µM) | 76% | 71000 nM | 46% | 72% | 76000 nM | 75% | 72% | 48% | 57% | 62% | 81000 nM | 73.07 µg/mL (≈ 190 µM) | viability at 25 µM [21]: 114%; viability at 48 h, 25 µM [22]: 78 to 105%; viability at 48 h, 100 µM [23]: 143%
13 | O=C1O[C@H]([C@@H](O)CO)C(O)=C1O [ASCORBIC ACID] |  |  |  |  |  |  |  | 13.85 µg/mL (≈ 78.6 µM) |  |  |  |  |  |  |  |  |  |  |  | 17.11 µg/mL (≈ 97.1 µM) | 

From ChEMBL document CHEMBL4304784, “Discovery of new potent dual sigma receptor/GluN2b ligands with antioxidant property as neuroprotective agents” (Eur J Med Chem, 2019)
